Measurements from different studies.
Each line is one published result; the experiments were not run side by side. ≈ marks a conversion by molar mass, not a printed value.
Organism: Cryptococcus neoformans

Cl.Oc1cccc2c1[nH]c1c(C3=CC4(O)CC/C=C\CCCCN5CCC3C3(CC6/C=C\CCCCN6C43)C5)nccc12 (single isomer, unassigned; (+))  IC50 (microbial growth; ATCC90113): 2.69 µg/mL
O=C(CCCCCC[P+](c1ccccc1)(c1ccccc1)c1ccccc1)Nc1cc(O)c(O)c(O)c1.[Br-]  MIC (microbial growth, broth dilution; ATCC208821; 24 h): 32 µg/mL
C#CCCCCCCCCC=CCC(O)CC(O)CO (stereo not drawn)  IC50 (microbial growth, broth dilution; ATCC90113): > 8 µg/mL
C[C@@H]1[C@H](O)[C@@H](C)/C=C/C=C/C=C/C=C/C=C/C=C/C=C/[C@H](O[C@@H]2O[C@H](C)[C@@H](O)[C@H](N)[C@@H]2O)C[C@@H]2O[C@](O)(C[C@@H](O)C[C@@H](O)[C@H](O)CC[C@@H](O)C[C@@H](O)CC(=O)O[C@H]1C)C[C@H](O)[C@H]2C(=O)O  MIC (microbial growth; ATCC90113): 0.68 µM
O=C(CCCCCCCC[P+](c1ccccc1)(c1ccccc1)c1ccccc1)Nc1cc(O)c(O)c(O)c1.[Br-]  MIC (microbial growth, broth dilution; ATCC208821; 24 h): 8 µg/mL
C[C@@H]1[C@H](O)[C@@H](C)/C=C/C=C/C=C/C=C/C=C/C=C/C=C/[C@H](O[C@@H]2O[C@H](C)[C@@H](O)[C@H](N)[C@@H]2O)C[C@@H]2O[C@](O)(C[C@@H](O)C[C@@H](O)[C@H](O)CC[C@@H](O)C[C@@H](O)CC(=O)O[C@H]1C)C[C@H](O)[C@H]2C(=O)O  MFC (microbial killing; ATCC90113): 2.5 µg/mL (≈ 2.71 µM)
OCCN1CCN(CCCN2c3ccccc3Sc3ccc(Cl)cc32)CC1  MIC (microbial growth, broth dilution): 16 µg/mL
O=C(CCCCCCCC[P+](c1ccccc1)(c1ccccc1)c1ccccc1)Nc1ccc(O)c(O)c1.[Br-]  MIC (microbial growth, broth dilution; ATCC208821; 24 h): > 32 µg/mL
C[C@@H]1[C@H](O)[C@@H](C)/C=C/C=C/C=C/C=C/C=C/C=C/C=C/[C@H](O[C@@H]2O[C@H](C)[C@@H](O)[C@H](N)[C@@H]2O)C[C@@H]2O[C@](O)(C[C@@H](O)C[C@@H](O)[C@H](O)CC[C@@H](O)C[C@@H](O)CC(=O)O[C@H]1C)C[C@H](O)[C@H]2C(=O)O  IC50 (microbial growth, broth dilution; ATCC90113): 0.69 µg/mL (≈ 0.747 µM)
